# TCR-CD3 inh: human TCR-CD3 binding inhibition. inhibition, % at 9.4 µM. hit rate 0.37% among 360,000. TAMRA-labeled TCR probe fluorescence, biochemical. AID 651800;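 further: recombinant mutant TCR 2C K166C tagged with TAMRA read by polarization; 0% = receptor in buffer alone and 100% = receptor with positive control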
# HTRA1 inhibitor: inhibitors of human serine peptidase HTRA1; inhibition, % at 5.96 µM; Q92743; recombinant HTRA1, FP-rhodamine activity-based probe, fluorescence polarization; hit rate 0.5% among 340,000; in the data active means inhibition above about 36%;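 further: 0% = enzyme with DMSO and 100% = wells lacking enzyme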
# Target sequence (Q92743 whole entry, looked up): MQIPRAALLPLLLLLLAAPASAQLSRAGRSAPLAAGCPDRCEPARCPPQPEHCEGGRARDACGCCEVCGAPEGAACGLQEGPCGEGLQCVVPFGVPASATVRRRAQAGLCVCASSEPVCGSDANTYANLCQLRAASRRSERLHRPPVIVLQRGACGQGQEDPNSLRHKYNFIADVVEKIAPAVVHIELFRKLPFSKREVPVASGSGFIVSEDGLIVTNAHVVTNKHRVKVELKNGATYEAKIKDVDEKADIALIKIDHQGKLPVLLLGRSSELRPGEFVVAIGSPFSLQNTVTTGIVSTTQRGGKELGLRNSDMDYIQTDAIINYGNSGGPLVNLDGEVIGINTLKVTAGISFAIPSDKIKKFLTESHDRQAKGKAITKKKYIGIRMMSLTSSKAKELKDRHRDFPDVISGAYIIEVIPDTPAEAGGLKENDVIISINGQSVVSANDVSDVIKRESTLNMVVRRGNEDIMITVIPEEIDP
# ABHD4 inh: inhibitors of mouse ABHD4; inhibition, % at 8.92 µM; hit rate 0.54% among 370,000; purified mABHD4, FP-Rh probe fluorescence polarization; Q8VD66;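 active means inhibition exceeding the mean over every tested compound plus 3 SD, cut at about 30% in these data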;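 further: 0% = plate median of compound wells and 100% = S159A mutant with DMSO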
#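 Test system: mouse ABHD4 enzyme, wild type. Reagent: FP-Rh fluorescent activity-based probe, added after compound pre-incubation. Timing: pre-incubation 45 min, probe exposure 60 min, at 25 °C. Technique: FP readout, ex 525 nm / em 598 nm. Benchmarks: high control S159A mutant with DMSO, low control median of compound wells.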
# ATG4B inh: inhibitors of human ATG4B cysteine protease. Q9Y4P1. ATG4B cleavage of LC3-PLA2, NBD-HPC fluorescence, 1 h. hit rate 0.51% among 340,000. AID 504462. inhibition, % at 8.33 µM; in the data active means inhibition above about 40%
# PRMT1 FP inh: blocks human protein arginine methyltransferase 1. Q99873. recombinant PRMT1, activity-based probe fluorescence polarization. inhibition, % at 2.79 µM. hit rate 1.3% among 370,000. AID 652257;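 active means inhibition above about 21% made by adding two undisclosed values, limit read from the data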
# SIAE inh: blocks human sialic acid acetylesterase; hit rate 0.69% among 370,000; inhibition, % at 9.66 µM; AID 1053197; SIAE FP-Rh probe binding, fluorescence polarization;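 active means inhibition above a cutoff: mean of compounds within the control limits plus 3 SD of those, cut at about 17% in these data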;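 further: 0% = plate median of compound wells and 100% = probe without SIAE protein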
# HTRA1 inh conf: confirmation of human HTRA1 inhibitors; shares compounds with HTRA1 inhibitor; AID 540248; inhibition, % at 5.96 µM; hit rate 66% among 1,600; recombinant HTRA1, FP-rhodamine activity-based probe, fluorescence polarization;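 active means mean inhibition over three repeats above a set limit taken from the earlier primary screen, cut at about 37% in these data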;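 further: 0% = HTRA1 with DMSO and 100% = wells lacking HTRA1; inhibitors block probe binding so polarization drops and inhibition rises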
# BSA TAMRA ctr: counter-screen for TCR-CD3 interaction inhibitors: BSA probe; shares compounds with TCR-CD3 inh; hit rate 10% among 1,200; inhibition, % at 9.4 µM; TAMRA-labeled BSA probe fluorescence counterscreen; in the data active means inhibition above about 23%;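 further: 0% = buffer low control and 100% = reference high control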
# TCR-CD3 conf: confirmation of human TCR-CD3 interaction inhibitors; hit rate 48% among 1,200; AID 652036; TAMRA-labeled TCR probe fluorescence binding assay; inhibition, % at 9.4 µM; shares compounds with TCR-CD3 inh
# PRMT1 inh conf: PRMT1 (human) inhibition, FP confirmation. shares compounds with PRMT1 FP inh. recombinant His-PRMT1, activity-based probe fluorescence polarization. inhibition, % at 2.79 µM. hit rate 42% among 3,300;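 active means mean inhibition across replicates above the hit cutoff derived for the earlier primary screen, cut at about 22% in these data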
# ABHD4 confirm: confirmation of mouse ABHD4 inhibitors; hit rate 55% among 1,800; shares compounds with ABHD4 inh; inhibition, % at 8.92 µM; AID 720658; purified mABHD4, FP-Rh probe fluorescence polarization;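 active means mean inhibition across replicates above the hit cutoff set in the primary screen, cut at about 30% in these data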;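 further: 0% = wild-type ABHD4 with DMSO and 100% = catalytically dead S159A mutant with DMSO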
# SIAE confirm: confirmation of human SIAE inhibitors | hit rate 13% among 2,300 | SIAE FP-Rh activity-based probe, fluorescence polarization | AID 1117263 | inhibition, % at 9.66 µM | shares compounds with SIAE inh;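 active means mean inhibition of the replicates above the hit cutoff set in the primary screen, cut at about 17% in these data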;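 further: 0% = SIAE with DMSO and probe and 100% = probe without SIAE; inhibitors lower polarization as more probe stays unbound to SIAE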
# The depositor's hits bear a star; nt = no result shown. The list is not random: actives were taken first. Their share in the collection is about 2.9%. Unless noted, no stated cut-off is given here; in the data, active means inhibition above about 19%; inactive means the rest.
SMILES,TCR-CD3 inh,HTRA1 inhibitor,ABHD4 inh,ATG4B inh,PRMT1 FP inh,SIAE inh,HTRA1 inh conf,ABHD4 confirm,SIAE confirm,others
CCCCCN1CCCCC(NC(=O)c2ccc(C)cc2)C1=O (centres undefined),nt,nt,-2,nt,3,-1,nt,nt,nt,
O=C(Nc1ccccc1Oc1ccccc1)NC1CCCCN(Cc2cccc(Cl)c2)C1=O (centres undefined),nt,nt,-2,nt,-2,-1,nt,nt,nt,
COC(=O)/C(=C/Nc1ccc(O)cc1)[N+](=O)[O-],99*,45*,94*,-15,47*,25*,4,-1,-3,BSA TAMRA ctr=3;TCR-CD3 conf=-1
O=C1CCCC(O)=C1N=Nc1ccc(C(=O)O)cc1,18,40*,29,-4,6,66*,12,nt,-2,
CCc1ccc(N2C(=O)CN(Cc3ccc(OC)c(OC)c3)C2=S)cc1,-2,-7,1,0,1,-8,nt,nt,nt,
Oc1ccc(NCc2cccs2)cc1,21*,37*,54*,1,20,20*,4,11,9,BSA TAMRA ctr=2;TCR-CD3 conf=6
Nc1cc(=O)[nH]c(SCC(=O)Nc2cccc([N+](=O)[O-])c2)n1,-7,2,-2,-8,4,-5,nt,nt,nt,
O=S(=O)(c1ccccc1)N1CCCc2nc(-c3ccccc3)ccc21,-8,nt,-9,nt,1,0,nt,nt,nt,
COC(=O)C[C@H]1CC[C@@H]2[C@@H](COc3ccc(NC(=O)c4ccccc4)cc3C(=O)N2C)O1,nt,nt,-3,nt,-3,-7,nt,nt,nt,
Oc1c(Cl)cc(Cl)cc1/C=N/NC(=S)NC1CC2C=CC1C2 (centres undefined),23*,52*,39*,15,0,20*,54*,41*,21*,BSA TAMRA ctr=-18;TCR-CD3 conf=28*
N#C/C(=C/c1ccc(O)c(O)c1)c1nc2ccccc2[nH]1,36*,65*,58*,-10,42*,29*,94*,65*,51*,BSA TAMRA ctr=-12;TCR-CD3 conf=48*;PRMT1 inh conf=37*
Cc1cc2cc(CNC(=O)Nc3cccc(Cl)c3)ccc2n1C,55*,39*,46*,4,10,26*,6,-10,-6,BSA TAMRA ctr=5;TCR-CD3 conf=1
Nc1nc(Sc2ccc([N+](=O)[O-])c3nonc23)c2[nH]cnc2n1,7,59*,46*,2,89*,17*,71*,49*,0,PRMT1 inh conf=84*
CCOc1ccc(NC(=O)CN2CCCN(c3ccc(OC)cc3)CC2)cc1,nt,nt,5,nt,4,3,nt,nt,nt,
Cc1nc2ccccc2n2c(O)c(CC(=O)O)cc12,16,55*,30*,4,44*,18*,40*,74*,31*,
FC(F)(F)C1=Nc2cccc3cccc(c23)N1,31*,39*,4,12,6,56*,85*,nt,4,BSA TAMRA ctr=-7;TCR-CD3 conf=9
O=C1C=C(Nc2cccc3cccnc23)c2ccccc2C1=O,14,42*,59*,13,9,19*,39*,25,4,
CCOC(=O)C1CCCN(C(=O)c2cc(-c3ccncc3)nc3ccccc23)C1 (centres undefined),11,-1,-1,-13,0,0,nt,nt,nt,
COC(=O)[C@H](C(C)C)N(CCc1cn(CC2CCCCC2)nn1)S(=O)(=O)c1ccc(F)cc1Br,nt,nt,1,nt,-1,-2,nt,nt,nt,
O=[N+]([O-])c1ccccc1N/N=C/c1c[nH]c2ccccc12,4,78*,49*,5,1,18*,76*,89*,21*,
CN(Cc1cn(Cc2ccccc2)nn1)S(=O)(=O)c1ccccc1Br,nt,nt,0,nt,-4,4,nt,nt,nt,
Oc1ccc(-c2csc(Nc3cccc4ccccc34)n2)cc1O,10,71*,21,0,7,26*,71*,nt,-3,
COc1ccc2[nH]c3c(c2c1)CCNC3c1ccc([N+](=O)[O-])o1 (centres undefined),1,43*,-4,-6,23*,21*,47*,nt,22*,
C[C@H]1COc2cccc(N3CCCC3)c2S(=O)(=O)N1C,nt,nt,7,nt,-1,-4,nt,nt,nt,
Cc1cc(C)c(S(=O)(=O)NCc2ccc3c(c2)cc(C)n3C)c(C)c1,71*,60*,55*,-8,14,39*,-6,-10,6,BSA TAMRA ctr=30*;TCR-CD3 conf=26*
SMILES,TCR-CD3 inh,HTRA1 inhibitor,ABHD4 inh,ATG4B inh,PRMT1 FP inh,SIAE inh,HTRA1 inh conf,ABHD4 confirm,SIAE confirm,others
CCN=C1SC(CC(=O)NC(N)=O)C(=O)N1CC (centres undefined),1,2,-1,-3,-1,2,nt,nt,nt,
Cc1cc(C)c(S(=O)(=O)NCCn2c(C)cc3ccccc32)c(C)c1,71*,66*,60*,-15,1,24*,0,-22,-5,BSA TAMRA ctr=1;TCR-CD3 conf=1
COc1cccc(/C=N/Nc2snc(SC)c2C#N)c1,-7,-4,15,5,13,12,nt,nt,nt,
O=C1c2ccccc2C(=O)N1C/C=C/c1ccccc1,2,-7,2,-7,0,2,nt,nt,nt,
COC(=O)[C@]12C[C@H](CC(=O)NCc3cccc(C(F)(F)F)c3)C(=O)N(Cc3ccc(Cl)cc3Cl)C1=C[C@H](COCc1ccccc1)O[C@@H]2C,nt,nt,-10,nt,5,-7,nt,nt,nt,
CC(C)[C@@H]1NC(=O)[C@H]2C[C@@]3(C)c4ccccc4N[C@H]3N2C1=O,nt,nt,11,nt,5,-4,nt,nt,nt,
O=C(CC1Nc2cccc3cccc(c23)NC1=O)Nc1ccc(F)cc1 (centres undefined),-1,61*,29,-9,7,24*,6,nt,8,
Cc1nnc(SCC2=C(C(=O)O)N3C(=O)C(NC(=O)Cn4cnnn4)C3SC2)s1 (centres undefined),6,5,-3,4,12,14,nt,nt,nt,
CN(Cc1ccccc1)C(=O)OCc1cn(Cc2cccc(C(F)(F)F)c2)nn1,nt,nt,-5,nt,-2,-2,nt,nt,nt,
O=c1c2ccccc2nc(N/N=C/c2c(O)ccc3ccccc23)n1O,9,62*,34*,8,0,18*,68*,34*,11,

# Screening results (PubChem)
